Test: Toxicity liver stage against HepG2, at 10uM
Format: cell-based
Design: test concentration 10 uM, cell line HepG2-A16-CD81EGFP
Details: human, HepG2-A16-CD81EGFP cells; read-out: INHIBITION
Outline: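 Uninfected HepG2-A16-CD81EGFP cells, 3 × 10^3 per well, 1536-well, plated on prespotted compound at 10 μM final, parasite-free screening media added to match infected plates; puromycin 10 μM positive, DMSO 0.5% negative; run in parallel with 48 h PbLuc assay at 37 °C, 5% CO2; viability by CellTiter-Glo luminescence, normalized to controls.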

Compound | cytotoxicity at 10 µM
COC(=O)[C@H](C)NC(=O)CSCc1nc2sc(C(C)C)cc2c(=O)[nH]1 | 2.87%
Cn1cc(NC(=O)CNC(=O)N2CCN(c3ccc(Cl)cc3)CC2)cn1 | 6.9%
Cc1nn2c(-c3cnn(C)c3)nnc2s1 | -15.4%
Cc1cc(C)nc(NCCCC(=O)NCCn2ccc3ccccc32)n1 | -0.1%
NC(=O)C1CCN(C(=O)c2cc(Br)ccc2-n2cnnn2)CC1 | 13.1%
Cc1noc(C)c1CCC(=O)N1CCN(CCn2cccn2)CC1 | -24.2%
Cc1noc(-c2ccc(N3CCCC(C(=O)N4CCSCC4)C3)nc2)n1 (stereo unspecified) | -2.45%
Cc1ccc(N2CC[C@H](OCC3CC3)[C@@H]2Cc2cnn(C)c2)nn1 | -10.7%
CCN(Cc1nonc1C)C(=O)Cn1nc(C(F)(F)F)cc1C1CC1 | 1.45%
Cc1nn(C)c2c(=O)n(Cc3ccccc3)nnc12 | 5.53%
Cc1cccc(-n2nnnc2C2(NCc3ccco3)CCCCC2)c1 | 6.27%
Cn1ccc(C(=O)N2CCCC2c2cc(CCO)[nH]n2)n1 (stereo unspecified) | 3.31%
CC(C)C(=O)N1CCC(c2c(C(N)=O)sc3ccccc23)C1 (stereo unspecified) | -2.66%
COCC(=O)N1CCCC(c2nc(N)ncc2-c2cccc(F)c2)C1 (stereo unspecified) | -0.6%
Cc1cc(Cc2ccccc2)cc(C2CCCNC2)n1 (stereo unspecified) | -5.89%
c1cc(CCNc2ncc(-c3cnccn3)c(C3CC3)n2)ccn1 | 13.5%
C[C@@H]1CN2C[C@H](O)CC2CN1Cc1ccc2nccnc2c1 (stereo partly specified) | 5.62%
C[C@H]1CN2C[C@H](O)CC2CN1Cc1ccncc1 (stereo partly specified) | -3.02%
COc1cccc(S(=O)(=O)N2C[C@H](OC)[C@]3(CCCO3)C2)c1 | -25.7%
CC(C)CNC(=O)C[S+]([O-])Cc1csc(C2CCCCC2)n1 (stereo unspecified) | -48.5%
CN(Cc1c(F)cccc1Cl)C(=O)Cn1cnc(C#N)n1 | -5.5%
CC(C(=O)N(C)Cc1ccc(Br)o1)n1cncn1 (stereo unspecified) | 5.87%
CNC(=O)C(CC(C)C)NC(=O)c1cccc(-c2nc(C)cs2)c1 (stereo unspecified) | 14.5%

Compound | cytotoxicity at 10 µM
CC(C)(NCc1cccc(C(N)=O)c1)c1ccc2c(c1)OCO2 | 3.15%
CNC(=O)c1cccc(CN2CCN(C3=NCC(C)(C)S3)CC2)c1 | -2.37%
CC(C)OCCN1CCC(Nc2ncc(Br)cn2)CC1 | 2.83%
Cc1cc(CN(C)C(=O)CNS(=O)(=O)c2cccs2)no1 | -33.4%
CNC(=O)N1CCOCC1c1c(C)nn(C)c1C (stereo unspecified) | -7.11%
CC1CCC(NS(=O)(=O)CC(=O)NC2(C(N)=O)CCCC2)CC1 (stereo unspecified) | -4.12%
Cc1cccc(OCCNC(=O)Cn2ccc(C)cc2=O)c1 | -1.63%
COc1ccc(CNc2nc(N3CCOCC3)ns2)cc1 | -4.77%
NC(=O)N1CCCC1COC(=O)c1cc(F)ccc1F (stereo unspecified) | -0.743%
COCCN1CCC(NC(=O)Nc2cccc(F)c2)C1 (stereo unspecified) | -0.898%
CCc1nc(C2CCCN(C(=O)C3=NN(C(C)C)C(=O)CC3)C2)no1 (stereo unspecified) | -7.28%
CCc1nc2c(s1)C(N(C)C(=O)c1cc[nH]n1)CCC2 (stereo unspecified) | 7.76%
Cc1cnn(C2CN(CC(O)c3ccccc3)C2)c1 (stereo unspecified) | -2.55%
O=C(NCCCn1cccn1)N1CCCC1c1ccsc1 (stereo unspecified) | -7.86%
Cc1nn(C)c(C)c1C1COCCN1c1ncnc2c(C)cccc12 (stereo unspecified) | 6.54%
CC(Cn1cncn1)NC(=O)Nc1ccc(COC2CCCC2)cc1 (stereo unspecified) | -1.47%
CCOC(=O)NCCNC(=O)c1cc(Br)cn1C(C)C | 9.08%
CCNC(=O)Cc1c(C)nc2c(c1C)c(=O)[nH]n2C | 2.62%
CC(C)c1ncncc1C(=O)NCCN1CCCC1 | -9.91%
CN(C)C(=O)Cn1cc(C(=O)N2CCCc3cccc(F)c32)nn1 | 1.81%
CN(Cc1ccccc1)C(=O)CCNc1ncccc1C#N | 4.55%
CC(NC(=O)NCCNc1cccc(F)c1C#N)c1nccs1 (stereo unspecified) | -1.84%
N#CC1(NC(=O)c2ccn(-c3ccccc3Cl)n2)CCSC1 (stereo unspecified) | 0.462%

Compound | cytotoxicity at 10 µM
CC(C)COC(C)C(=O)N1CCCCC1 (stereo unspecified) | -5.66%
CS(=O)(=O)CCN(Cc1cccc(O)c1)C1CCC(O)CC1 (stereo unspecified) | 5.38%
CC(=O)Nc1nc(C(=O)NCCOc2cccc(F)c2)cs1 | 7.9%
O=C(Cn1cnnn1)Nc1ccc(F)cc1OCC1CC1 | 5.38%
CCc1nc(CSC2CCCN(c3cnn(C)c3)C2=O)cs1 (stereo unspecified) | 14.1%
CCN(Cc1cccs1)C(=O)c1ccc(=O)n(C)c1 | -9.56%
O=C(CCc1ccccc1)N1CCC(c2n[nH]c(C3CC3)n2)CC1 | -5.35%
Cc1noc(C(C)N2CCc3[nH]c4ccc(Cl)cc4c3C2)n1 (stereo unspecified) | 1.99%
Cc1cc(CNc2ccccc2N2CCCCC2)no1 | -1.31%
COCCc1noc(CN(C)c2cc(C)ncn2)n1 | 11.9%
Cc1nc(CNC(=O)N(Cc2ccccc2)CC(C)(C)O)oc1C | -2.28%
Cc1ccc(CCc2nc(C3CCOC3)no2)o1 (stereo unspecified) | 3.04%
Cc1ccc(CNC(=O)N2CCc3ccccc3C2CO)s1 (stereo unspecified) | 2%
CCC(C)NC(=O)Nc1ccc(CN2CCOC2=O)cc1 (stereo unspecified) | 10.5%
O=C(NC1CC1)c1cc(NC(=O)N2CCCC(O)C2)ccc1Cl (stereo unspecified) | -15.5%
O=C(c1ccccc1)N1CCOC2CNCC[C@H]21 (stereo partly specified) | -114%
O=C(c1ccccc1)N1CCO[C@@H]2CNC[C@@H]21 | -100%
O=C(c1cccnc1)N1C[C@@H]2OCCN(CCN3CCCC3)[C@@H]2C1 | -71.2%
COCCC1COC2(CCN(C(=O)Cc3ccccc3)CC2)C1 (stereo unspecified) | -69.2%
Cn1cc(C[C@H]2[C@@H](OCC3CC3)CCN2C(=O)c2ccc[nH]2)cn1 | -72.7%
Cc1ccc(N2CCC3(CC2)CC(OCC(=O)N(C)C)CO3)nn1 (stereo unspecified) | -7.59%
CN1CC2(CCN(C(=O)c3coc4c3C(=O)CCC4)C2)OC1=O (stereo unspecified) | -2.36%
Cc1cc(N2CCCN(C(=O)Cc3cc(F)cc(F)c3)CC2)ccn1 | -6.7%

Compound | cytotoxicity at 10 µM
c1ccc(CN2CCC(Cc3noc(C4CC4)n3)CC2)cc1 | 5.56%
CN1CCC(N2CCC(c3ccccc3C(=O)O)C2)CC1 (stereo unspecified) | -1.05%
CCC(O)C1CCN(C(=O)Nc2nc(-c3ccccc3)ns2)CC1 (stereo unspecified) | -130%
COc1ccccc1CCC(=O)N1C[C@H](c2ccccc2)[C@@H](N)C1 | -3.79%
CC(C)CN1CCC(c2nnc(CN3CCCC3)n2C2CC2)CC1 | -8.85%
Cc1nc(NCc2coc(-c3ccccc3)n2)cc(C2CCNCC2)n1 | 7.94%
CC(C)c1noc(C2CCCN2S(=O)(=O)Cc2ccc(F)cc2)n1 (stereo unspecified) | 3.88%
COc1ccc2[nH]cc(CCNC(=O)C3CCCN(C(C)=O)C3)c2c1 (stereo unspecified) | -5.58%
CC(C)=CCC1(CO)CCCN(S(C)(=O)=O)C1 (stereo unspecified) | -5.13%
Nc1ccnc(N2CCC(CCc3ccccc3)(C(=O)O)CC2)n1 | -3.65%
CNCC(=O)N[C@H]1CN(c2nc(C)c3c(n2)CCCC3)C[C@@H]1C1CC1 | 13.2%
Cc1ccc(C)c2c(O)cc(CNCC(N)=O)nc12 | -3.35%
CN(C)c1cncc(-c2ccnc3c2ccn3C)n1 | 5.51%
CN1C(=O)C2(CCCN(C(=O)c3ccc(=O)n(C)n3)C2)c2ccccc21 (stereo unspecified) | 4.65%
Cc1noc(CN(C)c2nc(-c3ccco3)nc3c2CCN(C)CC3)n1 | -0.0198%
COc1cccc(OCC2CCCN(C(=O)Cc3cccc(O)c3)C2)c1 (stereo unspecified) | -18.9%
Cc1ccc(C)c2c(O)cc(CNCc3ccc(S(N)(=O)=O)cc3)nc12 | -9.06%
O=C(CN1CC(n2cccn2)C1)NCCCN1CCCC1=O | -29.9%
CC(C)c1ncc2c(n1)CN(Cc1nc(-c3ccccn3)no1)CC2 | 1.59%
CCc1ncc2c(n1)CN(Cc1nc(-c3cccs3)no1)CC2 | -7.82%
Cn1ccc(C(=O)N2CCN(c3nccs3)CC2)cc1=O | -18.1%
Cn1cc(C(=O)N2CCN(c3ncccn3)CC2)ccc1=O | -7.82%
CCOc1ccccc1CNCC1CCN(CC(C)O)CC1 (stereo unspecified) | -9.04%

Compound | cytotoxicity at 10 µM
Cc1cccc(NC2CCN(C(=O)Nc3cn[nH]c3)CC2)n1 | -26.7%
CN(Cc1nc2ccccc2o1)C1CCCN(c2cccnn2)C1 (stereo unspecified) | -9.43%
CCn1cnnc1CNC(=O)NC(C)c1ccc(Cl)s1 (stereo unspecified) | -23.1%
CC(O)CN1CCC(CNCc2ccc(C(N)=O)cc2)CC1 (stereo unspecified) | -9.83%
CCOc1ccccc1OC1CCN(C(=O)c2cc[nH]n2)CC1 | -4.53%
COc1ccc2c(c1)CCCN2Cc1nc2c(cnn2C)c(=O)[nH]1 | -3.3%
Cc1cccc(C2(NC(=O)CCN3C(=O)CCC3=O)CCCC2)c1 | -17.4%
CN(C(=O)c1ccccc1Cl)C1CCN(c2ccccn2)CC1 | -0.577%
Cc1nc(C)n(CC2CCCCN2CC(=O)N(C)Cc2ccco2)n1 (stereo unspecified) | 2.65%
CN(C)C(=O)[C@H]1C[C@H]2OCC[C@H]2N(Cc2ccc3c(c2)OCO3)C1 | -71.3%
Cn1cccc1C(=O)N1CCC2(CC1)CN(c1ccccn1)CCO2 | -10.8%
Cc1noc(C)c1CN1CCN(Cc2ccncc2)c2ncccc2C1 | 5.51%
CN(C)C(=O)[C@@H]1CCO[C@@H]2CCN(CCc3ccccc3)C[C@@H]21 | -9.55%
Cc1cccc(CN2CCc3onc(CO)c3C2)n1 | 6.81%
c1cn2c(n1)CN(C1CCOCC1)CC(CN1CCCC1)C2 (stereo unspecified) | -0.123%
Cc1noc([C@@H]2C[C@H]3CN(C(=O)C4CCN(C)CC4)C[C@H]3O2)n1 | -71.2%
COc1ccc(CN2CCC[C@@H]3CN(C(=O)c4ccco4)C[C@@H]32)cc1 | 1.44%
COCC(=O)N1C[C@H]2CN(Cc3csc(C)n3)C(=O)[C@H]2C1 | -77.2%
CC1CCN(c2nc3cn(Cc4cccc(F)c4)c(=O)c-3c[nH]2)CC1 | 4.52%
